TLR4 MyD88 comp: inhibitors of human TLR4-MyD88 binding | HeLa CL3-4 TLR4/MyD88 BLA complementation, FRET ratio | inhibition, % at 8.4 µM | hit rate 0.18% among 200,000; in the data active means inhibition above about 25%;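 further: 0% = vehicle and 100% = reference inhibitor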
MC4R ag barr: agonists of human melanocortin 4 receptor (MC4R) beta-arrestin | P32245 | U2OS MC4R beta-arrestin complementation, luminescence; percent of melanotan II response, DMSO zero | activation, % at 8.9 µM | hit rate 0.98% among 360,000 | AID 540308;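 active means activation above a per-plate cutoff, the mean activation of sample wells on that plate plus 3 SD, cut at about 8% in these data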
Target sequence (P32245 whole entry, looked up): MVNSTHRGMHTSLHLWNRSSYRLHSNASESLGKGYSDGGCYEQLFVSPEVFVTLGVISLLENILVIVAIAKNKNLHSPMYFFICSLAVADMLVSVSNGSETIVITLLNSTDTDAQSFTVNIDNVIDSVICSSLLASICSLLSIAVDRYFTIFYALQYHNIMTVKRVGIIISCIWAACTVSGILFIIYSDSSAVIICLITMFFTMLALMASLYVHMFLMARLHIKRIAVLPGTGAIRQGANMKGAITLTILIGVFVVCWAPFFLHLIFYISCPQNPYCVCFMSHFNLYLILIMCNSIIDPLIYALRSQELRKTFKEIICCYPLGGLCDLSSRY
MC4R antagonist: antagonists of human melanocortin 4 receptor (MC4R). MC4R-expressing cells, MTII-stimulated cAMP, LANCE TR-FRET. inhibition, % at 6.5 µM. hit rate 0.48% among 360,000. AID 540295;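 active means inhibition above its plate's cutoff, the mean of tested wells on that plate plus 3 SD, cut at about 29% in these data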;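 further: 0% = Melanotan II alone and 100% = Melanotan II plus saturating MCL0020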
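Test system: U2OS cells stably expressing human melanocortin 4 receptor (MC4R); also added: Melanotan II challenge; compound: 6.5 µM single dose; timing: 30-min compound preincubation, 1-h Melanotan II challenge, 1-h detection, room temperature; signal: Eu-cAMP/anti-cAMP TR-FRET, emission 671 nm; repeats: one well per compound, no replicates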
TLR9-MyD88 inh: TLR9-MyD88 interaction inhibition; AID 504734; Q9NR96+Q99836; hit rate 0.21% among 340,000; inhibition, % at 4.98 µM; CHO BLA complementation TLR9-MyD88, CCF4 FRET ratio;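 active means inhibition above the mean over all tested compounds plus 3 SD, cut at about 21% in these data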;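 further: 0% = DMSO only wells and 100% = clavulanate BLA inhibitor control wells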
NOD2 RIPK2 PPI: NOD2-RIPK2 protein interaction inhibition | CHO BLA complementation NOD2-RIPK2, CCF4 ratio | inhibition, % at 4.98 µM | hit rate 0.38% among 360,000 | AID 624267; in the data active means inhibition above about 21%;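 further: 0% = vehicle only and 100% = reference blocker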
NOD2-RIPK2 conf: NOD2-RIPK2 interaction inhibition confirmed. shares compounds with NOD2 RIPK2 PPI. hit rate 70% among 1,200. inhibition, % at 4.98 µM. CHO cells, NOD2-RIPK2 BLA complementation, CCF4 FRET;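 active means mean inhibition across replicates above a set limit taken from the earlier primary screen, cut at about 21% in these data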;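 further: 0% = DMSO-only wells and the high end = clavulanate BLA-blocked wells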
BLA counter: NOD2-RIPK2 counterscreen BLA reporter activity | inhibition, % at 4.98 µM | CHO BLA reporter, CCF4 FRET ratio | hit rate 57% among 1,200 | shares compounds with NOD2 RIPK2 PPI;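 active means mean inhibition above the low-control mean inhibition plus three low-control SD, cut at about 11% in these data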;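 further: 0% = DMSO only wells and 100% = clavulanate high control wells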
Active calls of the source: *; · = no result given; ! = repeats disagree. Rows were chosen to be rich in hits. Some 1.8% of all compounds tested hit in one or more screens of this group.

SMILES	TLR4 MyD88 comp	MC4R ag barr	MC4R antagonist	TLR9-MyD88 inh	NOD2 RIPK2 PPI	NOD2-RIPK2 conf	BLA counter
COc1ccccc1OCCC(=O)OCC(=O)Nc1cc(S(=O)(=O)N2CCOCC2)ccc1Cl	-0.9	-0.3	18.8	-2.8	-12.2	·	·
N#CC(C#N)c1ccnc2ccccc12	·	-1.6	-4.5	-0.2	-9.3	·	·
Cc1cccc(C)c1NC(=O)C(c1ccccc1F)n1c(=O)c(-c2cc3ccccc3[nH]2)nc2ccccc21 (centres undefined)	·	·	·	·	49.8*	46.2*	68.0*
N#Cc1ccc(C(C(=O)NC2CCCCC2)n2c(=O)c(-c3cc4ccccc4[nH]3)nc3ccccc32)cc1 (centres undefined)	·	·	·	·	53.5*	50.2*	71.1*
O=C(O)c1cccc(-c2ccc(/C=N/Nc3ccc([N+](=O)[O-])cc3)o2)c1	·	-3.1	10.1	19.2	27.8*	30.0*	31.6*
O=C(NC1CCCCC1)C(c1ccnc2ccccc12)n1c(=O)c(-c2cc3ccccc3[nH]2)nc2ccccc21 (centres undefined)	·	·	·	·	51.0*	49.7*	66.6*
CC1CC(C)C(=NNC(N)=O)C(C(O)CC2CCC(=O)NC2=O)C1 (centres undefined)	·	-2.0	6.8	-5.2	25.5*	2.4	0.1
Cc1ccc(NC(=O)c2sc3ncn(CC(=O)N4CCN(c5ccccn5)CC4)c(=O)c3c2C)cc1	·	-0.8	-1.4	-3.0	-3.3	·	·
COc1ccc(C(C(=O)NC2CCCCC2)n2c(=O)c(-c3cc4ccccc4[nH]3)nc3ccccc32)cc1 (centres undefined)	·	·	·	·	43.7*	40.8*	64.9*
COc1ccc(-c2nc(CS(=O)CC(=O)NC3CCCc4ccccc43)c(C)o2)cc1OC (centres undefined)	-10.4	1.1	2.1	-3.9	26.6*	-8.1	-6.4
O=c1ccsn1Cc1ccccc1	7.5	2.7	-18.7	1.7	27.0*	-3.7	1.2
Cc1ccc2c(c1)C(=O)C(=O)N2CC1COc2ccccc2O1 (centres undefined)	·	-0.7	-3.3	6.2	24.2*	12.1	-4.5
CCOc1ccc(CNC(=O)c2ccc(Sc3ccc(Cl)cc3)c(NC(C)=O)c2)cc1	-4.4	1.2	1.7	4.1	33.4*	1.1	1.6
Cc1cc(C)c(NC(=O)C2CCN(c3cnccn3)CC2)c(C)c1	0.2	-2.8	9.5	-11.1	28.1*	-7.7	-1.5
CCCC(=O)Nc1nn(C)c2nc3c(C)cccc3cc12	17.0	-2.6	-1.0	4.5	-4.3	·	·
Cn1c(=O)c(C(=O)CCl)c(N)n(Cc2ccccc2)c1=O	-17.1	1.0	0.0	2.6	-1.1	·	·
OC[C@@H]1[C@@H](c2ccccc2)C(c2cccc(Cl)c2)=NN1c1ccccc1	·	1.5	7.3	-4.3	32.6*	27.4*	53.8*
C/C(=N\Nc1ccc([N+](=O)[O-])cc1)c1cccc(N)c1	5.4	-3.0	-2.8	10.9	23.8*	18.6	21.1*
Cc1cccc(OCC(=O)Nc2ccc(S(=O)(=O)Nc3onc(C)c3C)cc2)c1C	·	1.2	14.7	-6.0	3.1	·	·
S=c1[nH]nc(C2(c3ccccc3)CCCC2)o1	·	-0.6	-3.1	3.1	-1.2	·	·
O=C(Nc1ccc(C(O)c2ccccc2)cc1)[C@@H]1O[C@H](CO)[C@@H](O)[C@H]1O (some centres undefined)	·	-1.7	0.0	·	-5.6	·	·
CCOC(=O)C1=C(c2ccccc2)N=c2s/c(=C\c3ccc(O)cc3)c(=O)n2C1c1cccs1 (centres undefined)	20.4	-4.2	4.3	-4.7	24.9*	31.3*	41.7*
CCOc1ccc(C(=O)/C=C/c2cn(CN3CCN(C)CC3)c3ccccc23)cc1	14.8	8.1	9.6	16.1	26.1*	23.7*	36.7*
Cc1cc(C)c2c(=O)cc(C(=O)NCc3ccccc3)oc2c1	·	2.2	-20.1	-5.5	0.9	·	·
Cc1cccc(NC(=O)CSc2nc(=O)n(CCN3CCOCC3)c3c2CCCC3)c1C	·	0.4	16.3	5.5	5.0	·	·
SMILES	TLR4 MyD88 comp	MC4R ag barr	MC4R antagonist	TLR9-MyD88 inh	NOD2 RIPK2 PPI	NOD2-RIPK2 conf	BLA counter
Cc1ccc(Cc2nc3ccccc3n2C(CCc2ccccc2)c2nc3ccccc3[nH]2)cc1 (centres undefined)	·	·	·	·	-5.0	·	·
CCCNc1c(NS(=O)(=O)c2c(F)c(F)c(F)c(F)c2F)c(=O)oc2ccccc12	·	-0.9	2.7	-4.4	-3.4	·	·
Cc1cc([N+](=O)[O-])ccc1-c1ccc(/C=N/NC(=O)c2ccc(Br)o2)o1	·	-1.9	14.0	1.2	40.4*	32.2*	47.9*
CC(C)(C)NC(=S)N/N=C\c1ccc(-c2ccc([N+](=O)[O-])cc2)o1	·	-0.1	0.3	·	43.4*	81.3*	82.6*
CC(C(=O)Nc1ccc(Cl)cc1)c1ncc(C(F)(F)F)cc1Cl (centres undefined)	-12.1	-0.1	-0.1	4.0	-4.8	·	·
OC(c1cccc(Cl)c1)c1ncc(-c2ccc(Oc3ccccc3)cc2)[nH]1 (centres undefined)	·	2.2	1.6	·	4.9	·	·
O=C1CCN2C=Nc3cccc4ccc1c2c34	10.8	-2.4	2.9	16.0	22.7*	32.2*	38.1*
CSCCC(c1nc2ccccc2[nH]1)n1c(=O)c(-c2cc3ccccc3[nH]2)nc2ccccc21 (centres undefined)	·	·	·	·	40.0*	34.6*	59.4*
COc1ccccc1C(=O)Nc1ccc(C)cc1C(=O)c1ccccc1	-1.5	2.6	-5.3	-3.4	22.4*	-10.1	-4.5
O=C(CSc1ccc(F)cc1)NCCSc1ccccc1	-5.6	-0.4	7.2	1.4	-6.4	·	·
Cc1ccc(C)c(Cn2c3ccccc3c3cnn(CC(=O)NCCCN4CCCCC4)c(=O)c32)c1	·	-2.6	2.1	-7.6	21.1*	14.0	-0.2
COc1ccc(C(CNC(=O)CCNS(=O)(=O)c2ccccc2C(F)(F)F)N2CCOCC2)cc1 (centres undefined)	·	-4.2	4.4	6.0	-6.5	·	·
COc1ccc(CC2C(=O)NC(C)C(=O)N(C)C3Cc4ccc(cc4)Oc4cc(ccc4O)CC(C(=O)NC(C)C(=O)NC(C)C(=O)N2C)N(C)C3=O)cc1 (centres undefined)	·	-3.8	-1.6	-1.7	22.4*	26.1*	-1.9
CCOC(=O)c1oc2ccc(S(=O)(=O)N3CCOCC3)cc2c1C	-5.4	-1.1	-0.8	7.6	-13.5	·	·
C[C@H](O)C#Cc1cnc2c(c1)C(=O)N([C@H](C)CO)C[C@@H](C)[C@@H](CN(C)Cc1ccc(-c3ccccc3)cc1)O2	·	-2.5	4.0	10.1	-5.7	·	·
O=C(C(=Cc1ccc(F)cc1)C(=O)c1ccccc1)c1ccccc1	·	·	·	·	29.0*	12.8	-3.0
CC(C)C[C@@H](CO)N(Cc1ccccc1)S(=O)(=O)N(Cc1ccccc1)[C@H](CO)CC(C)C	·	0.1	16.5	7.1	-5.8	·	·
